According to ChEMBL document CHEMBL1275272, “Synthesis, characterization and antimicrobial activity of some disubstituted 1,3,4-oxadiazoles carrying 2-(aryloxymethyl)phenyl moiety” (2010):
≈ marks a conversion by molar mass, not a printed value.

Experiments:
Assay type in all cases: functional
Staphylococcus aureus = assay: Antibacterial activity against Staphylococcus aureus after 16 to 18 hrs by serial dilution method; conditions: for MIC: Staphylococcus aureus
Procedure, shortened: (§1)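 The test compound was dissolved in DMF and serially diluted. A standard drop of the prepared microbial culture was added to each dilution, and tubes were incubated at 37 °C for 16–18 h. MIC was taken as the highest dilution that stayed clear with no visible turbidity.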

Escherichia coli = assay: Antibacterial activity against Escherichia coli after 16 to 18 hrs by serial dilution method; conditions: for MIC: Escherichia coli; procedure, shortened: as §1
Pseudomonas aeruginosa = assay: Antibacterial activity against Pseudomonas aeruginosa after 16 to 18 hrs by serial dilution method; conditions: for MIC: Pseudomonas aeruginosa; procedure, shortened: as §1
Klebsiella pneumoniae = assay: Antibacterial activity against Klebsiella pneumoniae after 16 to 18 hrs by serial dilution method; conditions: for MIC: Klebsiella pneumoniae
Talaromyces marneffei = assay: Antifungal activity against Penicillium marneffei after 16 to 18 hrs by serial dilution method; conditions: for MIC: Talaromyces marneffei; procedure, shortened: as §1
[1] = test system: Trichophyton mentagrophytes; assay: Antifungal activity against Trichophyton mentagrophytes after 16 to 18 hrs by serial dilution method; conditions: for MIC: Trichophyton mentagrophytes
Aspergillus flavus = assay: Antifungal activity against Aspergillus flavus after 16 to 18 hrs by serial dilution method; conditions: for MIC: Aspergillus flavus; procedure, shortened: as §1
Aspergillus fumigatus = assay: Antifungal activity against Aspergillus fumigatus after 16 to 18 hrs by serial dilution method; conditions: for MIC: Aspergillus fumigatus

Row | MIC (Staphylococcus aureus) | MIC (Escherichia coli) | MIC (Pseudomonas aeruginosa) | MIC (Klebsiella pneumoniae) | MIC (Talaromyces marneffei) | MIC [1] | MIC (Aspergillus flavus) | MIC (Aspergillus fumigatus) | SMILES | inhibition zone (IZ) (Staphylococcus aureus) | inhibition zone (IZ) (Escherichia coli) | inhibition zone (IZ) (Pseudomonas aeruginosa) | inhibition zone (IZ) (Klebsiella pneumoniae) | inhibition zone (IZ) (Talaromyces marneffei) | inhibition zone (IZ) [1] | inhibition zone (IZ) (Aspergillus flavus) | inhibition zone (IZ) (Aspergillus fumigatus)
1 | 25 µg/mL (≈ 76.6 µM) | 25 µg/mL (≈ 76.6 µM) | 25 µg/mL (≈ 76.6 µM) | 25 µg/mL (≈ 76.6 µM) | 25 µg/mL (≈ 76.6 µM) | 25 µg/mL (≈ 76.6 µM) | 25 µg/mL (≈ 76.6 µM) | 25 µg/mL (≈ 76.6 µM) | CCSc1nnc(-c2ccccc2COc2cccc(C)c2)o1 | <10 mm | <10 mm | <10 mm | <10 mm | <10 mm | <10 mm | <10 mm | <10 mm
2 | 12.5 µg/mL (≈ 32 µM) | 12.5 µg/mL (≈ 32 µM) | 12.5 µg/mL (≈ 32 µM) | 12.5 µg/mL (≈ 32 µM) | 12.5 µg/mL (≈ 32 µM) | 12.5 µg/mL (≈ 32 µM) | 12.5 µg/mL (≈ 32 µM) | 12.5 µg/mL (≈ 32 µM) | Cc1cc(C)cc(-c2nnc(-c3ccccc3COc3ccc(Cl)cc3)o2)c1 | 11 mm | 11 mm | 11 mm | 11 mm | 11 mm | 11 mm | 11 mm | 11 mm
3 | 25 µg/mL (≈ 66.3 µM) | 25 µg/mL (≈ 66.3 µM) | 25 µg/mL (≈ 66.3 µM) | 25 µg/mL (≈ 66.3 µM) | 25 µg/mL (≈ 66.3 µM) | 25 µg/mL (≈ 66.3 µM) | 25 µg/mL (≈ 66.3 µM) | 25 µg/mL (≈ 66.3 µM) | Cc1ccc(OCc2ccccc2-c2nnc(-c3ccc(Cl)cc3)o2)cc1 | <10 mm | <10 mm | <10 mm | <10 mm | <10 mm | <10 mm | <10 mm | <10 mm
4 | 6.25 µg/mL (≈ 14.5 µM) | 6.25 µg/mL (≈ 14.5 µM) | 6.25 µg/mL (≈ 14.5 µM) | 6.25 µg/mL (≈ 14.5 µM) | 6.25 µg/mL (≈ 14.5 µM) | 12.5 µg/mL (≈ 28.9 µM) | 12.5 µg/mL (≈ 28.9 µM) | 6.25 µg/mL (≈ 14.5 µM) | COc1cc(-c2nnc(-c3ccccc3COc3ccc(C)cc3)o2)cc(OC)c1OC | 16 mm | 16 mm | 16 mm | 16 mm | 16 mm | 11 mm | 11 mm | 16 mm
5 | 25 µg/mL (≈ 64.4 µM) | 25 µg/mL (≈ 64.4 µM) | 25 µg/mL (≈ 64.4 µM) | 25 µg/mL (≈ 64.4 µM) | 25 µg/mL (≈ 64.4 µM) | 25 µg/mL (≈ 64.4 µM) | 25 µg/mL (≈ 64.4 µM) | 25 µg/mL (≈ 64.4 µM) | Cc1cccc(OCc2ccccc2-c2nnc(SCc3ccccc3)o2)c1 | <10 mm | <10 mm | <10 mm | <10 mm | <10 mm | <10 mm | <10 mm | <10 mm
6 | 25 µg/mL (≈ 46.8 µM) | 25 µg/mL (≈ 46.8 µM) | 25 µg/mL (≈ 46.8 µM) | 25 µg/mL (≈ 46.8 µM) | 25 µg/mL (≈ 46.8 µM) | 25 µg/mL (≈ 46.8 µM) | 25 µg/mL (≈ 46.8 µM) | 25 µg/mL (≈ 46.8 µM) | Cc1ccc(OCc2ccccc2-c2nn(CNc3ccc(Cl)cc3C(=O)C(F)(F)F)c(=S)o2)cc1 | <10 mm | <10 mm | <10 mm | <10 mm | <10 mm | <10 mm | <10 mm | <10 mm
7 | 25 µg/mL (≈ 46.8 µM) | 25 µg/mL (≈ 46.8 µM) | 25 µg/mL (≈ 46.8 µM) | 25 µg/mL (≈ 46.8 µM) | 25 µg/mL (≈ 46.8 µM) | 25 µg/mL (≈ 46.8 µM) | 25 µg/mL (≈ 46.8 µM) | 25 µg/mL (≈ 46.8 µM) | Cc1cccc(OCc2ccccc2-c2nn(CNc3ccc(Cl)cc3C(=O)C(F)(F)F)c(=S)o2)c1 | <10 mm | <10 mm | <10 mm | <10 mm | <10 mm | <10 mm | <10 mm | <10 mm
8 | 25 µg/mL (≈ 76.6 µM) | 25 µg/mL (≈ 76.6 µM) | 25 µg/mL (≈ 76.6 µM) | 25 µg/mL (≈ 76.6 µM) | 25 µg/mL (≈ 76.6 µM) | 25 µg/mL (≈ 76.6 µM) | 25 µg/mL (≈ 76.6 µM) | 25 µg/mL (≈ 76.6 µM) | CCSc1nnc(-c2ccccc2COc2ccc(C)cc2)o1 | <10 mm | <10 mm | <10 mm | <10 mm | <10 mm | <10 mm | <10 mm | <10 mm
9 | 6.25 µg/mL (≈ 16.4 µM) | 6.25 µg/mL (≈ 16.4 µM) | 6.25 µg/mL (≈ 16.4 µM) | 6.25 µg/mL (≈ 16.4 µM) | 6.25 µg/mL (≈ 16.4 µM) | 6.25 µg/mL (≈ 16.4 µM) | 6.25 µg/mL (≈ 16.4 µM) | 6.25 µg/mL (≈ 16.4 µM) | Fc1ccccc1-c1nnc(-c2ccccc2COc2ccc(Cl)cc2)o1 | 16 mm | 16 mm | 16 mm | 16 mm | 16 mm | 16 mm | 16 mm | 16 mm
10 | 6.25 µg/mL (≈ 13.3 µM) | 6.25 µg/mL (≈ 13.3 µM) | 6.25 µg/mL (≈ 13.3 µM) | 6.25 µg/mL (≈ 13.3 µM) | 12.5 µg/mL (≈ 26.5 µM) | 12.5 µg/mL (≈ 26.5 µM) | 6.25 µg/mL (≈ 13.3 µM) | 6.25 µg/mL (≈ 13.3 µM) | Cc1cccc(OCc2ccccc2-c2nn(CNc3cccc(C(F)(F)F)c3)c(=S)o2)c1 | 16 mm | 16 mm | 16 mm | 16 mm | 11 mm | 11 mm | 16 mm | 16 mm
11 | 25 µg/mL (≈ 66.3 µM) | 25 µg/mL (≈ 66.3 µM) | 25 µg/mL (≈ 66.3 µM) | 25 µg/mL (≈ 66.3 µM) | 25 µg/mL (≈ 66.3 µM) | 25 µg/mL (≈ 66.3 µM) | 25 µg/mL (≈ 66.3 µM) | 25 µg/mL (≈ 66.3 µM) | Cc1ccccc1OCc1ccccc1-c1nnc(-c2ccc(Cl)cc2)o1 | <10 mm | <10 mm | <10 mm | <10 mm | <10 mm | <10 mm | <10 mm | <10 mm
12 | 12.5 µg/mL (≈ 29.6 µM) | 12.5 µg/mL (≈ 29.6 µM) | 12.5 µg/mL (≈ 29.6 µM) | 12.5 µg/mL (≈ 29.6 µM) | 12.5 µg/mL (≈ 29.6 µM) | 12.5 µg/mL (≈ 29.6 µM) | 12.5 µg/mL (≈ 29.6 µM) | 12.5 µg/mL (≈ 29.6 µM) | Cc1cccc(CSc2nnc(-c3ccccc3COc3ccc(Cl)cc3)o2)c1 | 11 mm | 11 mm | 11 mm | 11 mm | 11 mm | 11 mm | 11 mm | 11 mm
13 | 25 µg/mL (≈ 56.6 µM) | 25 µg/mL (≈ 56.6 µM) | 25 µg/mL (≈ 56.6 µM) | 25 µg/mL (≈ 56.6 µM) | 25 µg/mL (≈ 56.6 µM) | 25 µg/mL (≈ 56.6 µM) | 25 µg/mL (≈ 56.6 µM) | 25 µg/mL (≈ 56.6 µM) | Clc1ccc(OCc2ccccc2-c2nnc(-c3cccc(Br)c3)o2)cc1 | <10 mm | <10 mm | <10 mm | <10 mm | <10 mm | <10 mm | <10 mm | <10 mm
14 | 12.5 µg/mL (≈ 29.9 µM) | 12.5 µg/mL (≈ 29.9 µM) | 12.5 µg/mL (≈ 29.9 µM) | 12.5 µg/mL (≈ 29.9 µM) | 12.5 µg/mL (≈ 29.9 µM) | 12.5 µg/mL (≈ 29.9 µM) | 12.5 µg/mL (≈ 29.9 µM) | 12.5 µg/mL (≈ 29.9 µM) | S=c1oc(-c2ccccc2COc2ccc(Cl)cc2)nn1CN1CCOCC1 | 11 mm | 11 mm | 11 mm | 11 mm | 11 mm | 11 mm | 11 mm | 11 mm
15 | 12.5 µg/mL (≈ 33.7 µM) | 12.5 µg/mL (≈ 33.7 µM) | 12.5 µg/mL (≈ 33.7 µM) | 12.5 µg/mL (≈ 33.7 µM) | 12.5 µg/mL (≈ 33.7 µM) | 12.5 µg/mL (≈ 33.7 µM) | 12.5 µg/mL (≈ 33.7 µM) | 6.25 µg/mL (≈ 16.9 µM) | Cc1cc(C)cc(-c2nnc(-c3ccccc3COc3ccccc3C)o2)c1 | 11 mm | 11 mm | 11 mm | 11 mm | 11 mm | 11 mm | 11 mm | 16 mm
16 | 25 µg/mL (≈ 73 µM) | 25 µg/mL (≈ 73 µM) | 25 µg/mL (≈ 73 µM) | 25 µg/mL (≈ 73 µM) | 25 µg/mL (≈ 73 µM) | 25 µg/mL (≈ 73 µM) | 25 µg/mL (≈ 73 µM) | 25 µg/mL (≈ 73 µM) | Cc1cccc(OCc2ccccc2-c2nnc(-c3ccccc3)o2)c1 | <10 mm | <10 mm | <10 mm | <10 mm | <10 mm | <10 mm | <10 mm | <10 mm
